# CHOP UPR activ = apoptotic UPR (CHOP) activation. CHO-CHOP luciferase reporter, luminescence; percent of tunicamycin response over DMSO baseline. activation, % at 10 µM. 330,000 compounds, 0.34% hits. AID 449763;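 active means at 10 µM dose, activation of 40% or more, normalized to positive control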;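 further: 100% = tunicamycin at 10 µg/mL and 0% = DMSO alone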
#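 Assay system: CHO-CHOP cells, stable luciferase reporter of PERK-eIF2a-CHOP signalling / Buffer or medium: F12 plus 10% serum / Compound dosing: one dose, 10 µM in 0.5% DMSO / Times: 6 h compound treatment, 37 °C / Technique: luciferase luminescence / Read-out: % reporter activation, DMSO baseline versus tunicamycin full activation / Benchmarks: tunicamycin and DMSO controls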
# MC4R antagonist = blocks human MC4R cAMP signaling | inhibition, % at 6.5 µM | AID 540295 | 360,000 compounds, 0.48% hits | MC4R-expressing cells, MTII-stimulated cAMP, LANCE TR-FRET;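 active means inhibition above its plate's cutoff, the mean of tested wells on that plate plus 3 SD, cut at about 29% in these data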;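 further: 0% = Melanotan II alone and 100% = Melanotan II plus saturating MCL0020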
# Target sequence (P32245 whole entry, looked up): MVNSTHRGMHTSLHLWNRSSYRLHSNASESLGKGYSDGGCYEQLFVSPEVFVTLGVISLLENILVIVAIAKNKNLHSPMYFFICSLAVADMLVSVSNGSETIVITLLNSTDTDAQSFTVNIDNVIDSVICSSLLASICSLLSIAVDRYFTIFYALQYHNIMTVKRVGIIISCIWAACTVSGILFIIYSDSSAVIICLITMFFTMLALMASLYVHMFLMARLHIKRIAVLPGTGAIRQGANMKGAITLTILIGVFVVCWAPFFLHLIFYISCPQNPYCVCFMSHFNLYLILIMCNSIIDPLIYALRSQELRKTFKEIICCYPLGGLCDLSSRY
#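 system = U2OS cells with stable human MC4R expression | also added = Melanotan II challenge after compound preincubation | dosing = one concentration, 6.5 µM nominal | incubation = compound 30 min, challenge 1 h, detection 1 h | measured by = TR-FRET with Eu-cAMP and labeled anti-cAMP, 671 nm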
# MC4R barr agon = agonists of human melanocortin 4 receptor (MC4R) beta-arrestin; P32245; U2OS MC4R beta-arrestin complementation, luminescence; percent of melanotan II response, DMSO zero; 360,000 compounds, 0.98% hits; activation, % at 8.9 µM;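 active means activation above a per-plate cutoff, the mean activation of sample wells on that plate plus 3 SD, cut at about 8% in these data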
# XBP1 UPR activ = activators of adaptive arm of unfolded protein response (XBP1). CHO-XBP1 luciferase reporter, IRE1-XBP1 UPR activation, luminescence; percent of tunicamycin response, DMSO as zero. activation, % at 20 µM. 330,000 compounds, 0.33% hits;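 active means versus positive control, 20 µM dose yields 30% or more activation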;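 further: 100% = tunicamycin at 10 µg/mL and 0% = DMSO only wells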
#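 Material: CHO-XBP1 cells stably carrying IRE1-XBP1-driven luciferase reporter / Amount: 1000 cells per well / Compound: 20 µM, 1% DMSO / Times: 6 h treatment, 37 °C / Detection: luciferase luminescence / Measure: % activation of reporter signal versus tunicamycin and DMSO controls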
# Bfl-1 A1 inh = inhibitors of the anti-apoptotic protein A1, read as caspase activation | AID 2462 | caspase activation, % (concentration not given with the values) | 330,000 compounds, 0.066% hits | MEF A1-2A-BIM cells, Caspase-Glo 3/7 luminescence, 3 h; percent of clofoctol response, vehicle zero;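 active means over half of replicate activation scores above 10%, or exactly half above 10 with the replicate mean above 10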
# UPR CHOP confirm = confirmation of apoptotic unfolded protein response (CHOP) activators. shares compounds with CHOP UPR activ. activation, % at 10 µM. 1,000 compounds, 64% hits. CHO-CHOP cells, CHOP-luciferase reporter luminescence; percent of tunicamycin response, DMSO as zero; in the data active means activation above about 33%;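 further: 0% = DMSO wells and 100% = tunicamycin 10 µg/mL wells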
# Active calls of the source: *; ? = inconclusive; . = no result shown. Hits are enriched below; roughly 2% of the tested compounds scored in any of these assays.
SMILES,CHOP UPR activ,MC4R antagonist,MC4R barr agon,XBP1 UPR activ,Bfl-1 A1 inh,UPR CHOP confirm
Clc1cc(Cl)cc(Nc2ncnc(-n3cccc3)n2)c1,0,11,9.0*,-1,0,.
CC(NC(=O)/C(C#N)=C/c1ccc(Cl)c([N+](=O)[O-])c1)c1ccccc1 (centres undefined),63*,.,.,-8,0,-10
O=C(/C(=C/c1ccc(Cl)cc1)c1nc2ccccc2[nH]1)c1ccccc1,211*,25,0,0,1,158*
O=C(/C=C/Sc1ccccc1)c1ccc(Cl)cc1,113*,4,0,29,0,104*
CN1C(=O)C(N=Nc2ccc([N+](=O)[O-])cc2)SC1=S (centres undefined),.,1,-1,.,.,.
COc1cc(C(=O)Oc2c(CN3CCOCC3)cc(Cl)c3cccnc23)cc(OC)c1OC,62*,4,-1,24,1,56*
O=C1C=CC(=O)C(C2=C3C(=O)N(CCc4ccccc4)CC(=O)N3CCC2)=C1,131*,.,.,-3,-1,49*
COc1ccc2oc(C(=O)Nc3ccccn3)c(C)c2c1,-1,-13,-4,-6,-7,.
COc1ccc(/C=N/Nc2nc(C)cc(-c3ccccc3)n2)cc1OC,2,6,-1,-3,0,.
CC1=NOC(=O)/C1=C\c1ccc(-c2cccc(Cl)c2)o1,115*,7,-4,7,?,190*
Cc1c(C(=O)NCc2ccc(C(C)C)cc2)sc(=O)n1Cc1ccc(S(=O)(=O)N(C)C)cc1,.,23,0,.,.,.
Cc1noc(C)c1-c1ccc(C(=O)NCCC(F)(F)F)c2occc12,.,13,-1,.,.,.
COc1cccc(C(=O)Oc2c(CN3CCOCC3)cc(Cl)c3cccnc23)c1,80*,-6,-1,19,-1,28
CN(C)c1ccc(-c2csc(C(O)c3cccc(Cl)c3)n2)cc1 (centres undefined),.,4,2,.,.,.
COc1ccc(C(O)c2ncc(-c3cccc(C(F)(F)F)c3)[nH]2)cc1F (centres undefined),.,4,-2,.,.,.
O=S(=O)(CCSc1nc2ccccc2s1)c1nc2ccccc2s1,108*,9,-3,-4,0,154*
O=C1C2CC=CCC2C(=O)N1c1ccc(NCCc2ccc(Cl)cc2)c([N+](=O)[O-])c1 (centres undefined),46*,-5,-3,-2,0,-2
C=CCn1c(SCC(=O)N2CCOCC2)nc2c([nH]c3ccccc32)c1=O,0,-31,-1,-4,1,.
CC1(C(=O)NS(=O)(=O)C2CC2)CCCN(C(=O)c2c(F)cccc2F)C1 (centres undefined),.,8,-2,.,.,.
CCCC(=O)N1CCC1(C)C(=O)Nc1ccc2c(c1)CCN2C(C)=O (centres undefined),.,-10,-2,.,.,.
O=C(NCc1ccccc1Cl)c1csc([C@@H]2C[C@H](O)[C@@H](CO)O2)n1,.,1,0,.,.,.
O=[N+]([O-])c1ccc(C=NNc2ccccc2)cc1,.,-2,0,.,.,.
CC(C)Cc1nc(N2CCN(C(=O)C(C)C)CC2)c(C#N)c2c1CCC2,40*,5,1,-3,0,0
CCN(CC)C(=O)c1cc([N+](=O)[O-])cc2c1-c1ccc([N+](=O)[O-])cc1C2=C(C#N)C#N,169*,1,-1,8,0,27
CN(Cc1ccccc1)S(=O)(=O)c1ccc(Cl)c(C(=O)N2CCOCC2)c1,.,4,-1,.,.,.
CCCNC(=O)C1(C)CCN(C(=O)c2cccnc2Oc2ccccc2)C1 (centres undefined),.,1,-1,.,.,.
N#Cc1cc([N+](=O)[O-])c(-n2nnc3ccccc32)c([N+](=O)[O-])c1,122*,-6,-3,-6,0,74*
O=C(Oc1c(CN2CCOCC2)cc(Cl)c2cccnc12)c1ccc(F)cc1,40*,11,-1,20,1,40*
O=c1c(Br)c(Br)cnn1-c1ccccc1,.,24,3,.,.,.
O=C(COC(=O)c1ccc(F)cc1Cl)NC1CC1,.,3,0,.,.,.

# Bioassay records from PubChem.
